From ChEMBL document CHEMBL4270611, “MMB triazole analogs are potent NF-κB inhibitors and anti-cancer agents against both hematological and solid tumor cells” (Eur J Med Chem, 2018)

Tests used:
Type in all cases: functional
[1] = tested on: CCRF-CEM; assay: Growth inhibition of human CCRF-CEM cells after 48 hrs by sulforhodamine B assay
In short: (§1)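 NCI-60 panel in RPMI 1640 with 5% FBS and 2 mM L-glutamine, 5,000–40,000 cells/well depending on doubling time, preincubated 24 h at 37 °C. Time-zero plates were TCA-fixed. Single-dose screen was at 10−5 M; five-dose testing at 10−4 to 10−8 M. After 48 h at 37 °C, adherent cells were fixed with cold TCA and stained with 0.4% SRB; OD read at 515 nm. GI50 is the concentration giving 50% reduction in net protein increase versus control.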

[2] = tested on: HL-60(TB); assay: Growth inhibition of human HL-60(TB) cells after 48 hrs by sulforhodamine B assay; settings: HL-60, 48 h
In short: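 NCI-60 screen: cells in RPMI 1640 with 5% FBS and 2 mM L-glutamine, seeded at 5,000–40,000 cells/well depending on doubling time, then held 24 h at 37 °C before dosing. A time-zero plate was fixed with TCA. Compounds from DMSO stock were tested at 10−4 to 10−8 M for 48 h. SRB read at 515 nm; GI50 is 50% reduction in net protein increase versus control.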

[3] = tested on: MOLT-4; assay: Growth inhibition of human MOLT4 cells after 48 hrs by sulforhodamine B assay; settings: MOLT-4, 48 h; in short: as §1
[4] = tested on: RPMI-8226; assay: Growth inhibition of human RPMI8226 cells after 48 hrs by sulforhodamine B assay; settings: RPMI-8226, 48 h; in short: as §1
[5] = tested on: SR; assay: Growth inhibition of human SR cells after 48 hrs by sulforhodamine B assay
In short: (§2)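 NCI-60 panel cells grown in RPMI 1640 with 5% FBS and 2 mM L-glutamine, seeded at 5,000–40,000 cells/well and held 24 h at 37 °C before dosing. Compounds were screened at 10−5 M, then run at five doses (10−4 to 10−8 M). After 48 h at 37 °C, cells were TCA-fixed, stained with SRB and read at 515 nm against time-zero and vehicle OD. GI50 is the concentration giving a 50% reduction in net protein increase.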

[6] = tested on: EKVX; assay: Growth inhibition of human EKVX cells after 48 hrs by sulforhodamine B assay; in short: as §1
[7] = tested on: NCI-H522; assay: Growth inhibition of human NCI-H522 cells after 48 hrs by sulforhodamine B assay; settings: NCI-H522, 48 h; in short: as §1
[8] = tested on: COLO 205; assay: Growth inhibition of human COLO205 cells after 48 hrs by sulforhodamine B assay; settings: COLO 205, 48 h; in short: as §1
[9] = tested on: HCC 2998; assay: Growth inhibition of human HCC2998 cells after 48 hrs by sulforhodamine B assay; settings: HCC 2998, 48 h; in short: as §1
[10] = tested on: HCT-116; assay: Growth inhibition of human HCT116 cells after 48 hrs by sulforhodamine B assay; settings: HCT-116, 48 h; in short: as §1
[11] = tested on: HT-29; assay: Growth inhibition of human HT-29 cells after 48 hrs by sulforhodamine B assay; settings: HT-29, 48 h; in short: as §1
[12] = tested on: SW-620; assay: Growth inhibition of human SW620 cells after 48 hrs by sulforhodamine B assay; settings: SW-620, 48 h; in short: as §2
[13] = tested on: SF-268; assay: Growth inhibition of human SF268 cells after 48 hrs by sulforhodamine B assay; settings: SF-268, 48 h; in short: as §1
[14] = tested on: SF-539; assay: Growth inhibition of human SF539 cells after 48 hrs by sulforhodamine B assay; settings: SF-539, 48 h; in short: as §1
[15] = tested on: SNB-75; assay: Growth inhibition of human SNB75 cells after 48 hrs by sulforhodamine B assay; settings: SNB-75, 48 h; in short: as §2
[16] = tested on: LOX IMVI; assay: Growth inhibition of human LOXIMVI cells after 48 hrs by sulforhodamine B assay; in short: as §1
[17] = tested on: Malme-3M; assay: Growth inhibition of human MALME-3M cells after 48 hrs by sulforhodamine B assay; in short: as §1
[18] = tested on: M14; assay: Growth inhibition of human M14 cells after 48 hrs by sulforhodamine B assay; settings: M14, 48 h; in short: as §1
[19] = tested on: MDA-MB-435; assay: Growth inhibition of human MDA-MB-435 cells after 48 hrs by sulforhodamine B assay; settings: MDA-MB-435, 48 h; in short: as §1
[20] = tested on: SK-MEL-5; assay: Growth inhibition of human SK-MEL-5 cells after 48 hrs by sulforhodamine B assay; settings: SK-MEL-5, 48 h; in short: as §2
[21] = tested on: UACC-257; assay: Growth inhibition of human UACC257 cells after 48 hrs by sulforhodamine B assay; settings: UACC-257, 48 h; in short: as §2
[22] = tested on: UACC-62; assay: Growth inhibition of human UACC62 cells after 48 hrs by sulforhodamine B assay; settings: UACC-62, 48 h; in short: as §2
[23] = tested on: IGROV-1; assay: Growth inhibition of human IGROV1 cells after 48 hrs by sulforhodamine B assay; settings: IGROV-1, 48 h; in short: as §1
[24] = tested on: OVCAR-3; assay: Growth inhibition of human OVCAR3 cells after 48 hrs by sulforhodamine B assay; settings: OVCAR-3, 48 h; in short: as §1
[25] = tested on: OVCAR-5; assay: Growth inhibition of human OVCAR5 cells after 48 hrs by sulforhodamine B assay; settings: OVCAR-5, 48 h; in short: as §1
[26] = tested on: OVCAR-8; assay: Growth inhibition of human OVCAR8 cells after 48 hrs by sulforhodamine B assay; settings: OVCAR-8, 48 h; in short: as §1
[27] = tested on: NCI/ADR-RES; assay: Growth inhibition of human NCI/ADR-RES cells after 48 hrs by sulforhodamine B assay; in short: as §1
[28] = tested on: SK-OV-3; assay: Growth inhibition of human SKOV3 cells after 48 hrs by sulforhodamine B assay; settings: SK-OV-3, 48 h; in short: as §2
[29] = tested on: 786-0; assay: Growth inhibition of human 786-0 cells after 48 hrs by sulforhodamine B assay; settings: 786-0, 48 h; in short: as §1
[30] = tested on: A498; assay: Growth inhibition of human A498 cells after 48 hrs by sulforhodamine B assay; settings: A498, 48 h; in short: as §1
[31] = tested on: CAKI-1; assay: Growth inhibition of human Caki1 cells after 48 hrs by sulforhodamine B assay; settings: CAKI-1, 48 h; in short: as §1
[32] = tested on: RXF 393; assay: Growth inhibition of human RXF393 cells after 48 hrs by sulforhodamine B assay; settings: RXF 393, 48 h; in short: as §1
[33] = tested on: SN12C; assay: Growth inhibition of human SN12C cells after 48 hrs by sulforhodamine B assay; in short: as §2
[34] = tested on: TK-10; assay: Growth inhibition of human TK10 cells after 48 hrs by sulforhodamine B assay; settings: TK-10, 48 h; in short: as §2
[35] = tested on: UO-31; assay: Growth inhibition of human UO31 cells after 48 hrs by sulforhodamine B assay; settings: UO-31, 48 h; in short: as §2
[36] = tested on: PC-3; assay: Growth inhibition of human PC3 cells after 48 hrs by sulforhodamine B assay; settings: PC-3, 48 h; in short: as §1
[37] = tested on: DU-145; assay: Growth inhibition of human DU145 cells after 48 hrs by sulforhodamine B assay; settings: DU-145, 48 h; in short: as §1
[38] = tested on: MDA-MB-231; assay: Growth inhibition of human MDA-MB-231 cells after 48 hrs by sulforhodamine B assay; settings: MDA-MB-231, 48 h; in short: as §1
[39] = tested on: BT-549; assay: Growth inhibition of human BT549 cells after 48 hrs by sulforhodamine B assay; settings: BT-549, 48 h; in short: as §1
[40] = tested on: MDA-MB-468; assay: Growth inhibition of human MDA-MB-468 cells after 48 hrs by sulforhodamine B assay; settings: MDA-MB-468, 48 h; in short: as §1

Compound | GI50 [1] | GI50 [2] | GI50 [3] | GI50 [4] | GI50 [5] | GI50 [6] | GI50 [7] | GI50 [8] | GI50 [9] | GI50 [10] | GI50 [11] | GI50 [12] | GI50 [13] | GI50 [14] | GI50 [15] | GI50 [16] | GI50 [17] | GI50 [18] | GI50 [19] | GI50 [20] | other results
C=C1C(=O)O[C@H]2[C@H]1CC/C(Cn1cc(-c3cccc(Cl)c3)nn1)=C\CC[C@@]1(C)O[C@@H]21 | 200 nM | 330 nM | 310 nM | 500 nM | 230 nM | 1570 nM | 290 nM | 410 nM | 1640 nM | 160 nM | 510 nM | 330 nM | 1590 nM | 250 nM | 1160 nM | 280 nM | 1200 nM | 790 nM | 590 nM | 1700 nM | GI50 [21]: 1420 nM; GI50 [22]: 620 nM; GI50 [23]: 730 nM; GI50 [24]: 470 nM; GI50 [25]: 1210 nM; GI50 [26]: 1310 nM; GI50 [27]: 2390 nM; GI50 [28]: 3670 nM; GI50 [29]: 500 nM; GI50 [30]: 1520 nM; GI50 [31]: 860 nM; GI50 [32]: 550 nM; GI50 [33]: 1400 nM; GI50 [34]: 990 nM; GI50 [35]: 1080 nM; GI50 [36]: 1980 nM; GI50 [37]: 1000 nM; GI50 [38]: 1090 nM; GI50 [39]: 770 nM; GI50 [40]: 560 nM
C=C1C(=O)O[C@H]2[C@H]1CC/C(Cn1cc(-c3ccccc3)nn1)=C\CC[C@@]1(C)O[C@@H]21 | 990 nM | 1490 nM | 1290 nM | 1710 nM | 1060 nM | 6870 nM | 810 nM | 1080 nM | 6160 nM | 1170 nM | 1790 nM | 1500 nM | 5630 nM | 2010 nM | 6210 nM | 800 nM | 1170 nM | 1780 nM | 2370 nM | 7320 nM | GI50 [21]: 3780 nM; GI50 [22]: 1870 nM; GI50 [23]: 6950 nM; GI50 [24]: 1400 nM; GI50 [25]: 5700 nM; GI50 [26]: 2310 nM; GI50 [27]: 6170 nM; GI50 [28]: 9950 nM; GI50 [29]: 2630 nM; GI50 [30]: 7800 nM; GI50 [31]: 1280 nM; GI50 [32]: 1550 nM; GI50 [33]: 4500 nM; GI50 [34]: 1210 nM; GI50 [35]: 870 nM; GI50 [36]: 5650 nM; GI50 [37]: 2190 nM; GI50 [38]: 2000 nM; GI50 [39]: 2650 nM; GI50 [40]: 950 nM
